Test results reported in ChEMBL document CHEMBL1128689, “Vinyl sulfones as mechanism-based cysteine protease inhibitors” (J Med Chem, 1995).

Columns and labels:
[1] = biological target: Cruzipain (Trypanosoma cruzi) (UniProt P25779); test: Compound is evaluated for inhibition kinetic constant (kobs/[I], 1/M.1/s) for Cruzaine
Method in brief: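 Enzyme (~1-5 nM) starts the reaction with substrate and inhibitor present. Fluorescence ex 380/em 450 nm for 5 min. kobs from first-order fits at ≥6 inhibitor concentrations; Ki app corrected by 1+[S]/Km; second-order constant from 1/kobs vs 1/[I] slope; duplicates.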

Cathepsin B [2] = biological target: T1, Cathepsin B (Homo sapiens, UniProt P07858); test: Compound is evaluated for inhibition kinetic constant (kobs/[I], 1/M.s) for cathepsin B
Method in brief: (§1)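 Cathepsin B, ~5-10 nM, added to 50 mM phosphate pH 6.0, 2.5 mM EDTA, 2.5 mM DTT, 50 μM Z-Arg-Arg-AMC (Km 190 μM), DMF <1%, 25 °C. Fluorescence ex 380/em 450 nm over 5 min. kobs by first-order fit at ≥6 inhibitor concentrations; kirr and Ki app from saturation fit, Ki = Ki app/(1+[S]/Km); kirr/Ki also from 1/kobs vs 1/[I]; duplicates.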

[3] = biological target: T2, Cathepsin K (Homo sapiens) (UniProt P43235); test: Compound is evaluated for inhibition kinetic constant (kobs/[I], 1/M.1/s) for cathepsin O2
T2 sequence (whole entry): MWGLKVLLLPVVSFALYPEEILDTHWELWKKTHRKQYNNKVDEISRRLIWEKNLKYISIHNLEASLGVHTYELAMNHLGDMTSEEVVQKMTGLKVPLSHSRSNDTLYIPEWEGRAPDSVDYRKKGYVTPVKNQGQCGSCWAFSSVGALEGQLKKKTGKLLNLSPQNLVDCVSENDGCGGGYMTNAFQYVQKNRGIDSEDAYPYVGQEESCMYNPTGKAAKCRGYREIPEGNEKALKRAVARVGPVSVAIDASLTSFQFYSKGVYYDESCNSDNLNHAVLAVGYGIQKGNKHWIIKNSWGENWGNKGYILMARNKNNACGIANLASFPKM
Method in brief: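 Read at ex 380/em 450 nm for 5 min. Progress curves fit first-order for kobs at ≥6 inhibitor concentrations; kinact and Ki app from saturation fit, Ki corrected for substrate; ratio also from double-reciprocal slope; duplicates.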

Procathepsin L = Procathepsin L (Homo sapiens, UniProt P07711); test: Compound is evaluated for inhibition kinetic constant (kobs/[I], 1/M.1/s) for cathepsin L
Sequence of Procathepsin L (P07711 114-333 limits assumed): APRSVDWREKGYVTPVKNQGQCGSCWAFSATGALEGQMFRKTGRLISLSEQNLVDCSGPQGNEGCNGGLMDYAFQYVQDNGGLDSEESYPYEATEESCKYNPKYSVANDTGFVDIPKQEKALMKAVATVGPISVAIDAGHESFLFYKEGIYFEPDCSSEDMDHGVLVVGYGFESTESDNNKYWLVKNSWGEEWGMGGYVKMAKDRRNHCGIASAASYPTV
Method in brief: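 Fluorescence increase (ex 380, em 450 nm) followed 5 min or to ≤1% activity. kobs by first-order fit at ≥6 inhibitor levels near Ki, fit to saturation equation; Ki = Ki app/(1+[S]/Km); duplicates.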

Cathepsin S = Cathepsin S (Homo sapiens, UniProt P25774); test: Compound is evaluated for inhibition kinetic constant (kobs/[I], 1/M.1/s) for cathepsin S
Sequence of Cathepsin S (P25774 115-331 limits assumed): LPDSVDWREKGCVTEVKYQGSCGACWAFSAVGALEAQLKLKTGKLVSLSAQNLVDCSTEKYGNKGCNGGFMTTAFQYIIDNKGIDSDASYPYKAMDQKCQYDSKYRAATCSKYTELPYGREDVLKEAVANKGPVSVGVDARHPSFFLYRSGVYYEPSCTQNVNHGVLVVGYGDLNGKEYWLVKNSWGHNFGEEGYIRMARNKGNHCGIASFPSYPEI
Method in brief: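 Fluorescence ex 380/em 450 nm, 5 min or to ≤1% activity. kobs from first-order fits, ≥6 inhibitor levels near Ki, fit to saturation equation; Ki corrected by 1+[S]/Km; duplicates.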

[4] = biological target: T3, Calpain-1 catalytic subunit (Homo sapiens) (UniProt P07384); test: Compound is evaluated for inhibition kinetic constant (kobs/[I], 1/M.1/s) for calpain 1
T3 sequence (whole entry): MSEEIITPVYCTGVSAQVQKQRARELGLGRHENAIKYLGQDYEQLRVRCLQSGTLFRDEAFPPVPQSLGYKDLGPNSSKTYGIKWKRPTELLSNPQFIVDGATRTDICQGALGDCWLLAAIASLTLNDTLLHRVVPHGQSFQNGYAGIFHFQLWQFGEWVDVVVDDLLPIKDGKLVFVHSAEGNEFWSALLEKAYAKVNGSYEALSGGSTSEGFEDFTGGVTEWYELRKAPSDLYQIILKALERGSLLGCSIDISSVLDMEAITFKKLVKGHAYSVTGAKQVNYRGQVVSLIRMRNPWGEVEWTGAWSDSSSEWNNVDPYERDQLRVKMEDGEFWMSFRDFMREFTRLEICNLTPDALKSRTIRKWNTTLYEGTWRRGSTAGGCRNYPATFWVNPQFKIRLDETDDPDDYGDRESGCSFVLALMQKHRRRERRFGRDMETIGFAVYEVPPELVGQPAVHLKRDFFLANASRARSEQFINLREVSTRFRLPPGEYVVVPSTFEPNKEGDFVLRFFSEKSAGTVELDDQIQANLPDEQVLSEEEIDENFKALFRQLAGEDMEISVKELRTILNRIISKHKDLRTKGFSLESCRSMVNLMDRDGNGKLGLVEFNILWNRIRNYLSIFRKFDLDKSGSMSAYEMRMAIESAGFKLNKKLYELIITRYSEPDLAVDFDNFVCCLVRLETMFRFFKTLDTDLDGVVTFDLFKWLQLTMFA
Method in brief: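 Enzyme ~20 nM is added last to substrate plus inhibitor at 25 °C. Fluorescence ex 380/em 450 nm for 5 min or until ≤1% activity. Progress curves fit first-order to kobs; reported as kobs/[I]; duplicate runs.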

Cathepsin B [5] = biological target: T1, Cathepsin B; test: Compound is evaluated for inhibition kinetic constant Ki for the cathepsin B; method in brief: as §1
Cathepsin B [6] = biological target: T1, Cathepsin B; test: Ratio of inhibition kinetic constants kirr and Ki against Cathepsin B; method in brief: as §1
Cathepsin B [7] = biological target: T1, Cathepsin B; test: Compound is evaluated for inhibition kinetic constant Kirr for the cathepsin B; method in brief: as §1

Sequence of Cruzipain (Trypanosoma cruzi) (P25779 123-467 limits assumed): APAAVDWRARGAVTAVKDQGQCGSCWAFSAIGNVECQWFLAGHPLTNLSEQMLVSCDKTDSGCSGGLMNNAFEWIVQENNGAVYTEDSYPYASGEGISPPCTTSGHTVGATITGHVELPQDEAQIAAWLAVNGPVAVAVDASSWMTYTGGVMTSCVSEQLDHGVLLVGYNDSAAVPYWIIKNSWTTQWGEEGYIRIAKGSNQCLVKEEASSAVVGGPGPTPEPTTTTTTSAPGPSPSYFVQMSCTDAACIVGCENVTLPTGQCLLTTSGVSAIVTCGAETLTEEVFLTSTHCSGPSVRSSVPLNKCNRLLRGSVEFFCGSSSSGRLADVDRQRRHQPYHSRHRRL

SMILES	k obs / 1 [1]	k obs / 1 (Cathepsin B [2])	k obs / 1 [3]	k obs / 1 (Procathepsin L)	k obs / 1 (Cathepsin S)	k obs / 1 [4]	Ki (Cathepsin B [5])	Ratio (Cathepsin B [6])	kirr (Cathepsin B [7])
CSCC[C@H](NC(=O)[C@H](CC(C)C)NC(=O)[C@H](CC(C)C)NC(C)=O)C(=O)/C=C/S(=O)(=O)c1ccccc1	110000 M⁻¹ s⁻¹	0 M⁻¹ s⁻¹	25000 M⁻¹ s⁻¹	880000 M⁻¹ s⁻¹	–	5600 M⁻¹ s⁻¹	–	–	–
CC(C)C[C@H](NC(=O)OCc1ccccc1)C(=O)N[C@@H](CC(C)C)C(=O)N[C@@H](Cc1ccc(O)cc1)C(=O)/C=C/S(=O)(=O)c1ccccc1	45000 M⁻¹ s⁻¹	730 M⁻¹ s⁻¹	900 M⁻¹ s⁻¹	–	280000 M⁻¹ s⁻¹	6400 M⁻¹ s⁻¹	–	–	–
O=C(NC(=O)[C@H](Cc1ccc2ccccc2c1)NC(=O)[C@H](CCc1ccccc1)N/C=C/S(=O)(=O)CCc1ccccc1)NN1CCOCC1	450000 M⁻¹ s⁻¹	33000 M⁻¹ s⁻¹	–	2.24e+06 M⁻¹ s⁻¹	2.9e+07 M⁻¹ s⁻¹	–	–	–	–

More lines, now with the values ahead:

k obs / 1 [1]	k obs / 1 (Cathepsin B [2])	k obs / 1 [3]	k obs / 1 (Procathepsin L)	k obs / 1 (Cathepsin S)	k obs / 1 [4]	Ki (Cathepsin B [5])	Ratio (Cathepsin B [6])	kirr (Cathepsin B [7])	SMILES
22000 M⁻¹ s⁻¹	5100 M⁻¹ s⁻¹	6540 M⁻¹ s⁻¹	8700 M⁻¹ s⁻¹	1.2e+06 M⁻¹ s⁻¹	–	–	–	–	CS(=O)(=O)/C=C/N[C@@H](CCc1ccccc1)C(=O)N[C@@H](Cc1ccccc1)C(=O)NC(=O)NN1CCOCC1
180000 M⁻¹ s⁻¹	29000 M⁻¹ s⁻¹	28500 M⁻¹ s⁻¹	340000 M⁻¹ s⁻¹	4.7e+06 M⁻¹ s⁻¹	–	–	–	–	O=C(NC(=O)[C@H](Cc1ccccc1)NC(=O)[C@H](CCc1ccccc1)N/C=C/S(=O)(=O)CCc1ccccc1)NN1CCOCC1
–	–	–	–	–	–	340 nM	1.08e+06	0.36 s⁻¹	O=C(NC(=O)[C@H](Cc1cc(I)c(O)c(I)c1)NC(=O)[C@H](CCc1ccccc1)N/C=C/S(=O)(=O)c1ccccc1)NN1CCOCC1
